Assay outcomes as filed in PubChem BioAssay.
Rad51 HR inh = human RAD51 strand exchange inhibitors, primary screen, biochemical, fluorescence. DNA repair protein RAD51 homolog 1 (Homo sapiens), Q06609. hRad51 DNA strand exchange, fluorescence dequenching. inhibition, % at 10 µM. actives 0.085% (n = 200,000). AID 1385, 2008;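 active means inhibition above 40% at the single screening dose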
Target sequence (Q06609 whole entry, looked up): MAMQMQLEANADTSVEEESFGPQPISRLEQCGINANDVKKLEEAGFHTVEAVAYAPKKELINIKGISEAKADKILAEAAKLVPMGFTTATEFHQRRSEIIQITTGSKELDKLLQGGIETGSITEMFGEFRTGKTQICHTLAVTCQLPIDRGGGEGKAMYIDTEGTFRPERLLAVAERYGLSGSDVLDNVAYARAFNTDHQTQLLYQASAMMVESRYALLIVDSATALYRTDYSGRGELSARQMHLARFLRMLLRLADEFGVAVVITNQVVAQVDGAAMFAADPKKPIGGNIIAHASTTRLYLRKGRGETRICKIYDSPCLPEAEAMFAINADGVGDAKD
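System: hRad51 filaments on single-stranded DNA; reagent: Fluorescein- and BHQ1-tagged 47-mer duplex; compound dosing: one concentration, 10 µM final; timing: filaments 15 min 37 °C, then compound 30 min; measured by: fluorescein emission 520 nm, excitation 485 nm; benchmarks: per-plate controls and blanks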
Dynein transport = inhibitors of GR-EGFP nuclear translocation, primary screen, dynein cargo transport inhibitor project, imaging, high-content, 3617.4 mouse cells. z-score, hits read low. actives 0.47% (n = 220,000). test concentration mostly 20 µM; stimulated with dexamethasone, 1 µM; active compounds read low;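 active means plate z-score of nuclear minus cytoplasmic receptor signal below a set negative limit, without overly bright fluorescence or cell loss, cut at about -3.5 in these data, passing the limit was not always enough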;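 further: z-score of nuclear minus cytoplasmic ring GR-EGFP intensity difference per well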
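Buffer or medium: tet-free, stripped-serum medium; reagent: dexamethasone at 1.0 µM final, 30 min; incubation: 48 h induction, 1 h compound, 30 min dex at 37 °C; measured by: formaldehyde fixation, Hoechst nuclear stain, 10x automated fluorescence imaging; read-out: nuclear-to-cytoplasmic GR-EGFP distribution per well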
MT stabilizer = microtubule stabilizers in HeLa cells, primary screen, imaging, high-content imaging. actives 0.83% (n = 200,000). HeLa tubulin immunostaining HCS, 24 h; share of cells brighter than vehicle mean+2SD. % tubulin-high responders, % at 10 µM;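 active means plate Z-score above 3 for both tubulin-high and condensed-nucleus cell shares, with cell loss under 80%, at 10 µM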;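 further: anti alpha tubulin signal scored within the nucleus-defined area of each cell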
TbHK1 inh = Trypanosoma brucei hexokinase 1 inhibitors, primary screen, biochemical, G6PDH-coupled NADH absorbance, MLSCN library | recombinant TbHK1, G6PDH-coupled NADH A340 | hexokinase 1 [Trypanosoma brucei] | inhibition, % at 10 µM | actives 0.11% (n = 220,000);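 active means inhibition of 50% or more in the single-dose primary screen; inactive means inhibition below 50%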
b-catenin transl = modulators of beta-catenin nuclear translocation, primary screen, imaging, HeLa cells, immunofluorescence, high-content. nuclear translocation activity, % at 5 µM. actives 0.3% (n = 190,000);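 active means nuclear translocation activity above 50% at 5 µM, with a well cell count of 50 or more; inconclusive means wells under 50 cells across six images, flagged as toxic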;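 further: per-cell ratio of nuclear to cytoplasmic median beta-catenin stain intensity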
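Test system: human HeLa cell line; Doses: 5 µM primary, 0.02–20 µM confirmation; Incubation: 24 h compound exposure, 37°C; Detection: beta-catenin immunofluorescence imaging with DAPI; Read-out: beta-catenin nuclear/cytoplasmic ratio, % activation.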
Dynein confirm = dynein cargo transport inhibitors, GR-EGFP translocation, confirmation, imaging, high-content imaging, GR-EGFP cells; calls only at 20 µM; AID 463116, 2010; shares compounds with Dynein transport; actives 69% (n = 1,000); 3617.4 GR-EGFP nuclear translocation imaging, dexamethasone-induced;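 active means inhibition of receptor movement into the nucleus at or above a set limit in both runs, with normal cell brightness and cell count; inconclusive means limit reached in only one run, brightness and count normal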;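 further: dexamethasone at 1 µM final in well for 30 min; nuclear minus cytoplasmic GR-EGFP mean intensity difference in channel 2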
Large screens that a line does not name were inactive (follow-up assays come after a bar, where shown). Hits are enriched below; roughly 1.5% of the tested compounds scored in any of these assays.

Cc1nc(COC(=O)c2cc(O)c3ccccc3c2O)cs1	Dynein transport -3.61 | Dynein confirm inactive
O=C(Nc1nccs1)c1cn(-c2ccccc2)nc1-c1ccccc1	MT stabilizer 34 (no result: b-catenin transl)
COC(C(=O)Nc1ccc(S(=O)(=O)Nc2c(C)cccc2C)cc1)c1ccccc1 (stereo unspecified)	none (no result: b-catenin transl)
COc1ccc(/C=c2\s/c(=C/C(=O)c3ccc(C)cc3)[nH]c2=O)cc1OC	none | Dynein confirm inactive
CCOc1ccc(N2C(=O)CC(Sc3n[nH]c(-c4ccccc4)n3)C2=O)cc1 (stereo unspecified)	Dynein transport -5.18 | Dynein confirm inactive
O=C(CSc1nc(-c2ccco2)cc(C(F)(F)F)n1)Nc1ccccc1C(F)(F)F	none
O=c1[nH]c2ccccc2c2oc(CCl)nc12	Dynein transport -4.14 (no result: MT stabilizer) | Dynein confirm inconclusive
O=c1c(Cl)cc(Cl)nn1-c1ccccc1	Dynein transport -3.5 | Dynein confirm active
O=C(c1ccccc1)N1CCC(c2nc(-c3ccc(S(=O)(=O)N4CCOCC4)cc3)no2)CC1	none
CCCC(=O)OCCNc1cc(SCc2ccco2)c2nonc2c1[N+](=O)[O-]	Dynein transport -3.9 | Dynein confirm active
COc1ccc(NS(=O)(=O)c2ccc(NC(=O)c3ccc(CN4CCOCC4)cc3)cc2)cc1	none (no result: Rad51 HR inh)
CC(=O)NC(CSC(CC(=O)c1ccco1)c1ccc(C)cc1)C(=O)O (stereo unspecified)	Dynein transport -4.27 | Dynein confirm inactive
O=c1cc(C(Cl)(Cl)Cl)oc2c1ccc1ccccc12	Dynein transport -3.98 | Dynein confirm active
Cc1ccc(S(=O)(=O)NCc2c(-c3ccccc3)c3cc(Cl)ccc3[nH]c2=O)cc1	none
COc1cccc(/C=N/NC(=O)C[n+]2ccccc2)c1OC	none
O=c1c2ccccc2sn1-c1cc(S(=O)(=O)N2CCOCC2)ccc1N1CCCC1	none
CC1C/C(=C/c2ccncc2)C(=O)/C(=C/c2ccncc2)C1 (stereo unspecified)	Dynein transport -6, MT stabilizer 37 (no result: b-catenin transl)
Nc1nc(CCl)nc(Nc2ccc3ccccc3c2)n1	Dynein transport -4.29 (no result: MT stabilizer) | Dynein confirm active
CS(=O)(=O)c1ccc(C(=O)OCc2nnc(-c3ccc(Cl)cc3)o2)cc1[N+](=O)[O-]	Dynein transport -5.59 | Dynein confirm active
O=C(NCCN1CCCC1)c1ccc(Cl)cc1	none
O=C(Nc1ccccc1)c1nnsc1S(=O)c1ccc(Cl)cc1 (stereo unspecified)	Dynein transport -3.53 (no result: Rad51 HR inh) | Dynein confirm active
CC1C(=O)CC(c2ccccc2)N(C)C1c1ccccc1 (stereo unspecified)	none (no result: b-catenin transl)
Cc1ccc(Cn2ccc(NC(=O)CCSc3nc(-c4ccco4)cc(C(F)(F)F)n3)n2)cc1	MT stabilizer 36
CCOC(=O)c1c(C)oc2c(F)c(F)c(F)c(F)c2c1=O	Dynein transport -4.6 | Dynein confirm active
COCCCn1c(O)c(/C=C2\N=C(C#N)C(=Nc3ccc(C)cc3)O2)sc1=S	none (no result: Rad51 HR inh, MT stabilizer) | Dynein confirm active
CC[n+]1c(/C=C/C=C/N(C(C)=O)c2ccccc2)sc2cc(OC)ccc21	Dynein transport -3.8, MT stabilizer 73, b-catenin transl 165 | Dynein confirm active
COc1ccc(C2CC(c3cccs3)=Nc3ccccc3S2)cc1 (stereo unspecified)	MT stabilizer 21
O=C(NCCCN1CCCCCC1)c1ccc2c(Cl)c3c(nc2c1)CCCC3	Dynein transport -3.68 | Dynein confirm active
CCOC(=O)CCSc1nc(C)cc(C(F)(F)F)c1C#N	none | Dynein confirm inactive
OC[C@H](O)[C@H](O)[C@@H](O)[C@@H](O)[C@@H]1SC(c2ccccc2)=NN1c1ccccc1	none (no result: MT stabilizer)
CCCCCCCCn1ccc(=N)cc1	none (no result: MT stabilizer)
COc1cccc(N(C(=O)CCl)C(C(=O)NCCc2ccccc2)c2cccs2)c1 (stereo unspecified)	Dynein transport -5.5 | Dynein confirm active
COc1ccccc1/C=C/C(=O)/C=C/c1ccccc1O	Dynein transport -4.2 (no result: MT stabilizer) | Dynein confirm active
CC(=O)/C=C1/C(=O)Nc2ccccc21	Dynein transport -5.55 | Dynein confirm active
NS(=O)(=O)c1ccc(N=Nc2c(-c3ccccc3)[nH]n(-c3nc(-c4ccccc4)cs3)c2=O)cc1	none
Cc1cccn2c(=O)c3cc(C(=O)NCCCN4CCCC4=O)n(C)c3nc12	none (no result: b-catenin transl)
CSc1ccccc1NC(=O)CSCc1ccc(C)cc1	MT stabilizer 30
O=C(Nc1ccc(F)cc1)c1nn(-c2ccccc2)c(=O)cc1Cl	Dynein transport -5.43 | Dynein confirm active
COCc1cc(S(=O)c2ccc(Cl)cc2)nc(C)n1 (stereo unspecified)	Dynein transport -4.5 | Dynein confirm active
CC(C)(C)C(=O)/C=c1\[nH]c(=O)/c(=C\c2ccc(F)cc2)s1	none
CCc1cccc(C)c1NC(=O)COC(=O)c1ccc2c(c1)S(=O)(=O)c1ccccc1C2=O	none (no result: Rad51 HR inh)
O=C(c1nnsc1S(=O)(=O)c1ccc(Cl)cc1)N1CCOCC1	Dynein transport -6 | Dynein confirm active
OC(CNC1CCCC1)COc1ccc(-c2ccccc2)cc1 (stereo unspecified)	none (no result: Rad51 HR inh)
CC1CCN(CCCNC(=O)c2ccc3c(Cl)c4c(nc3c2)CCCC4)CC1	Dynein transport -4.96 (no result: MT stabilizer) | Dynein confirm active
Cc1cccc(N2C(=O)CC(Sc3nc(C)cc(C)n3)C2=O)c1 (stereo unspecified)	none (no result: b-catenin transl)
CCOc1ccc(-n2ccnc2SCC(=O)Nc2nnc(C)s2)cc1	none
COC(=O)[C@@]1(Cc2ccc(F)cc2)[C@H]2c3cc(C(=O)N(C)C)n(C[C@H](O)CO)c3C[C@H]2CN1C(=O)c1ccccc1	none
Nc1nc(-c2cccnc2)nn1C(=O)c1ccc(Cl)cc1	none
COc1ccccc1C1C2=C(N=C3SCC(=O)N31)c1ccccc1CC2 (stereo unspecified)	none
CC(C)OC(=O)CCNc1n[nH]c(=O)[nH]c1=O	none (no result: b-catenin transl)
COc1cc(C(=O)Nc2ccc3oc(-c4cccnc4)nc3c2)cc(OC)c1OC	none
CCOc1cccc(C(=O)Nc2ccc(N(CC)CC)cc2)c1	none
C=CCSC(=C(C#N)C#N)c1cc2c([nH]1)CCCC2	Dynein transport -4.01 | Dynein confirm active
COc1ccc(/C=N/NC(=O)c2ccccc2[N+](=O)[O-])cc1CN1CCc2cc(OC)c(OC)cc2C1C (stereo unspecified)	none
O=C(Nc1ccc(Cl)cc1)c1cccs1	none
CN(C)S(=O)(=O)c1cccc2nsnc12	none
COc1ccc(NC(=O)C2CCCN(S(=O)(=O)c3c(C)n[nH]c3C)C2)c(OC)c1 (stereo unspecified)	none
C=CCn1c(Sc2ncc([N+](=O)[O-])s2)n[nH]c1=O	Dynein transport -5.68 (no result: MT stabilizer) | Dynein confirm active
O=C(c1ccc(Cl)cc1)c1ccc(OCC(=O)N2CCOCC2)cc1	none (no result: b-catenin transl)
CCCc1nn(C(=O)c2ccccc2)c2c1C(=O)CC(C)(C)C2	none (no result: Rad51 HR inh, b-catenin transl)
Cc1cccc(-n2nnnc2SCC(=O)NCCN2C(=O)CSC2=O)c1	none
CC(=O)Nc1sc(/C(C#N)=C/c2ccc(Cl)c(Cl)c2)nc1-c1ccc(C)cc1	Dynein transport -5.86 | Dynein confirm active
